# System: SNB-75
# Assay: Growth inhibition of human SNB-75 cells incubated for 48 hrs by sulforhodamine B assay
# Assay type: functional
# Settings: not given
# In short: (§1)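 NCI DTP 60-line human tumour panel. Dose-response curves were run only for ligands active in the initial 10 µM screen. GI50 (concentration giving 50% of maximal inhibition of proliferation) and TGI (concentration giving total growth inhibition) were derived from these curves.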
Compound,GI50 [nM],LC50 [µM],TGI [µM]
COc1cccc(NC(=O)c2sc3nc4c(cc3c2N)CN(Cc2ccccc2)CC4)c1,1730,33.7,4.71

# System: NCI-H23
# Assay: Growth inhibition of human NCI-H23 cells assessed as cell growth at 0.1 uM incubated for 48 hrs by sulforhodamine B assay relative to control
# Assay type: functional
# Settings: read-out: Activity
row,Compound,growth at 0.1 µM [%]
1,COc1cccc(NC(=O)c2sc3nc4c(cc3c2N)CN(Cc2ccccc2)CC4)c1,101

# System: OVCAR-8
# Assay: Growth inhibition of human OVCAR-8 cells assessed as cell growth at 1 uM incubated for 48 hrs by sulforhodamine B assay relative to control
# Assay type: functional
# Settings: read-out: Activity
row,Compound,growth at 1 µM [%]
1,COc1cccc(NC(=O)c2sc3nc4c(cc3c2N)CN(Cc2ccccc2)CC4)c1,90

# System: MDA-MB-435
# Assay: Growth inhibition of human MDA-MB-435 cells incubated for 48 hrs by sulforhodamine B assay
# Assay type: functional
# Settings: not given
# In short: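 NCI60 panel at the NCI Developmental Therapeutics Program. Only compounds active in the 10 µM screen went to dose-response testing. GI50, the concentration giving 50% of maximal inhibition of proliferation, and TGI, the concentration giving total growth inhibition, were derived from the dose-response curves.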
Compound,GI50 [nM],TGI [µM]
COc1cccc(NC(=O)c2sc3nc4c(cc3c2N)CN(Cc2ccccc2)CC4)c1,296,11

# Same assay, conditions: read-out: LC50 (the source's name)
row,Compound,CC50 [µM]
1,COc1cccc(NC(=O)c2sc3nc4c(cc3c2N)CN(Cc2ccccc2)CC4)c1,49

# System: NCI-H226
# Assay: Growth inhibition of human NCI-H226 cells assessed as cell growth at 0.01 uM incubated for 48 hrs by sulforhodamine B assay relative to control
# Assay type: functional
# Settings: read-out: Activity
row,Compound,growth at 0.01 µM [%]
1,COc1cccc(NC(=O)c2sc3nc4c(cc3c2N)CN(Cc2ccccc2)CC4)c1,93

# System: CCRF-CEM
# Assay: Growth inhibition of human CCRF-CEM cells assessed as cell growth at 0.01 uM incubated for 48 hrs by sulforhodamine B assay relative to control
# Assay type: functional
# Settings: read-out: Activity
# In short: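 NCI Developmental Therapeutics Program NCI60 panel. Compounds that were active in the 10 µM one-dose screen went on to dose–response testing. Growth at each concentration is expressed relative to untreated control (100%). GI50 (concentration giving 50% of maximal inhibition of proliferation) and TGI (concentration giving total growth inhibition) were derived from the curves.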
row,Compound,growth at 0.01 µM [%]
1,COc1cccc(NC(=O)c2sc3nc4c(cc3c2N)CN(Cc2ccccc2)CC4)c1,99

# System: RXF 393
# Assay: Growth inhibition of human RXF 393 cells assessed as cell growth at 0.1 uM incubated for 48 hrs by sulforhodamine B assay relative to control
# Assay type: functional
# Settings: read-out: Activity
row,Compound,growth at 0.1 µM [%]
1,COc1cccc(NC(=O)c2sc3nc4c(cc3c2N)CN(Cc2ccccc2)CC4)c1,95

# System: OVCAR-5
# Assay: Growth inhibition of human OVCAR-5 cells incubated for 48 hrs by sulforhodamine B assay
# Assay type: functional
# Settings: not given
# In short: as §1
Compound,GI50 [µM],TGI [µM]
COc1cccc(NC(=O)c2sc3nc4c(cc3c2N)CN(Cc2ccccc2)CC4)c1,36.9,> 100

# Same assay, conditions: read-out: LC50 (the source's name)
row,Compound,CC50 [µM]
1,COc1cccc(NC(=O)c2sc3nc4c(cc3c2N)CN(Cc2ccccc2)CC4)c1,> 100

# System: MDA-MB-435
# Assay: Growth inhibition of human MDA-MB-435 cells assessed as cell growth at 100 uM incubated for 48 hrs by sulforhodamine B assay relative to control
# Assay type: functional
# Settings: read-out: Activity
row,Compound,growth at 100 µM [%]
1,COc1cccc(NC(=O)c2sc3nc4c(cc3c2N)CN(Cc2ccccc2)CC4)c1,-74

# System: T47D
# Assay: Growth inhibition of human T47D cells assessed as cell growth at 0.1 uM incubated for 48 hrs by sulforhodamine B assay relative to control
# Assay type: functional
# Settings: read-out: Activity
row,Compound,growth at 0.1 µM [%]
1,COc1cccc(NC(=O)c2sc3nc4c(cc3c2N)CN(Cc2ccccc2)CC4)c1,94

# System: SK-MEL-5
# Assay: Growth inhibition of human SK-MEL-5 cells assessed as cell growth at 0.1 uM incubated for 48 hrs by sulforhodamine B assay relative to control
# Assay type: functional
# Settings: read-out: Activity
row,Compound,growth at 0.1 µM [%]
1,COc1cccc(NC(=O)c2sc3nc4c(cc3c2N)CN(Cc2ccccc2)CC4)c1,90

# System: SK-MEL-28
# Assay: Growth inhibition of human SK-MEL-28 cells assessed as cell growth at 0.01 uM incubated for 48 hrs by sulforhodamine B assay relative to control
# Assay type: functional
# Settings: read-out: Activity
row,Compound,growth at 0.01 µM [%]
1,COc1cccc(NC(=O)c2sc3nc4c(cc3c2N)CN(Cc2ccccc2)CC4)c1,97

# System: HCT-116
# Assay: Growth inhibition of human HCT-116 cells assessed as cell growth at 0.1 uM incubated for 48 hrs by sulforhodamine B assay relative to control
# Assay type: functional
# Settings: read-out: Activity
row,Compound,growth at 0.1 µM [%]
1,COc1cccc(NC(=O)c2sc3nc4c(cc3c2N)CN(Cc2ccccc2)CC4)c1,96

# System: U-251
# Assay: Growth inhibition of human U-251 cells assessed as cell growth at 0.1 uM incubated for 48 hrs by sulforhodamine B assay relative to control
# Assay type: functional
# Settings: read-out: Activity
row,Compound,growth at 0.1 µM [%]
1,COc1cccc(NC(=O)c2sc3nc4c(cc3c2N)CN(Cc2ccccc2)CC4)c1,98

# System: OVCAR-8
# Assay: Growth inhibition of human OVCAR-8 cells incubated for 48 hrs by sulforhodamine B assay
# Assay type: functional
# Settings: not given
# In short: as §1
Compound,GI50 [µM],TGI [µM]
COc1cccc(NC(=O)c2sc3nc4c(cc3c2N)CN(Cc2ccccc2)CC4)c1,4.45,85.2

# Same assay, conditions: read-out: LC50 (the source's name)
row,Compound,CC50 [µM]
1,COc1cccc(NC(=O)c2sc3nc4c(cc3c2N)CN(Cc2ccccc2)CC4)c1,> 100

# System: SK-MEL-28
# Assay: Growth inhibition of human SK-MEL-28 cells incubated for 48 hrs by sulforhodamine B assay
# Assay type: functional
# Settings: not given
# In short: as §1
Compound,GI50 [nM],LC50 [µM],TGI [µM]
COc1cccc(NC(=O)c2sc3nc4c(cc3c2N)CN(Cc2ccccc2)CC4)c1,2800,> 100,29.7

# Source: ChEMBL document CHEMBL4715736, “Identification of anticancer agents based on the thieno[2,3-b]pyridine and 1H-pyrazole molecular scaffolds” (2016)
